BindingDB's records for doi:10.1016/j.bmcl.2011.11.010 (Ludwig-Maximilians-University Munich, 2011)

Molecular target: T1, Beta-galactoside-binding lectin (Gallus gallus, UniProt P07583)
T1 sequence (P07583 whole entry): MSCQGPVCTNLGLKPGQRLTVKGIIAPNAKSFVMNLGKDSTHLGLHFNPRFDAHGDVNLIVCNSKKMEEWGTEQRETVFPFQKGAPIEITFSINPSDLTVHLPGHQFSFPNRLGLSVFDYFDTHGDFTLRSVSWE
Test: Inhibition of binding of biotinylated chicken galectin-1B to surface immobilized asialofetuin by solid phase assay
Method in brief: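 Asialofetuin was adsorbed to microtiter wells at a constant coating amount, and its N-glycans served as ligand. Biotinylated lectin at a lectin-specific concentration was added with inhibitor. IC50 (mM) was normalized to lactose, and potency was expressed relative to free lactose. Assays were run in triplicate across up to five independent series.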

`OC[C@H]1O[C@@H](O[C@H]2[C@H](O)[C@@H](O)[C@H](O)O[C@@H]2CO)[C@H](O)[C@@H](O)[C@H]1O` [Lactose, anhydrous] was tested, and the IC50 was 4 mM.
